M4 antag = human M4 muscarinic receptor antagonists, primary screen, CHO cells, Fluo-8 calcium fluorescence. 0.73% of 360,000 active. Muscarinic acetylcholine receptor M4 (Homo sapiens), P08173. inhibition, % at 3 µM. CHO-hM4 cells, ACh EC80;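 active = inhibition above its plate's cutoff, the mean inhibition of sample wells plus 3 SD, cut at about 27% in these data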;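 note: 0% = acetylcholine EC80 with DMSO and 100% = DMSO without agonist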
Target sequence (P08173 whole entry, looked up): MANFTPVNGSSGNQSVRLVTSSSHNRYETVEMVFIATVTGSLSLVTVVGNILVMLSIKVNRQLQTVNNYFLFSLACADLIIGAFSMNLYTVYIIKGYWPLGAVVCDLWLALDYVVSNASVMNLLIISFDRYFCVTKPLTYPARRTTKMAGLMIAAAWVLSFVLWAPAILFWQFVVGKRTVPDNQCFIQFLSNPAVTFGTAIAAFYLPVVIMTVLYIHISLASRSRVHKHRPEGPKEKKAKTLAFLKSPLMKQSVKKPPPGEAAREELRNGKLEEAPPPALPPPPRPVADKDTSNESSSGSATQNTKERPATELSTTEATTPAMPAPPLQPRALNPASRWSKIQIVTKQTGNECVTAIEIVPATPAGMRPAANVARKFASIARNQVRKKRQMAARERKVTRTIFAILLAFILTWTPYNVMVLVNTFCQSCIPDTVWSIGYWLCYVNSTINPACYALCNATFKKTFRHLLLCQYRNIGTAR
M5 antag = human M5 muscarinic receptor antagonists, primary screen, CHO cells, Fluo-8 calcium fluorescence; 0.59% of 360,000 active; inhibition, % at 3 µM; Muscarinic acetylcholine receptor M5 (Homo sapiens), P08912; CHO-hM5 cells, ACh EC80;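 active = inhibition above a per-plate cutoff, the mean of that plate's test compounds plus 3 SD, cut at about 27% in these data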;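 note: 0% = acetylcholine EC80 with DMSO and 100% = DMSO without agonist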
CHRM5 PAM = human M5 muscarinic receptor positive allosteric modulators, primary screen, CHO-K1 cells, Fluo-8 calcium fluorescence; AID 624038, 2012; CHO-K1 hM5, ACh EC20 PAM; 0% = ACh EC20, 100% = ACh EC100; Muscarinic acetylcholine receptor M5 (Homo sapiens), P08912; activation, % at 3 µM; 0.3% of 360,000 active;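 active = activation above the run cutoff, the mean activation of all test compounds plus 3 SD, cut at about 18% in these data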
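System: CHO-K1 hM5 cells. Reagent: acetylcholine, EC20 level. Compound dosing: single dose, 3 µM nominal final test concentration. Timing: Post-acetylcholine fluorescence recording 140 s. Detection: Fluo-8 calcium fluorescence. Read-out: % activation, ACh-normalized. Benchmarks: ACh EC20 and EC100 wells. Repeats: singlicate, one well per test compound.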
M4 ag = human M4 muscarinic receptor agonists, primary screen, CHO-K1 cells, Fluo-8 calcium fluorescence; Muscarinic acetylcholine receptor M4 (Homo sapiens), P08173; CHO-K1 hM4/Gqi5; vehicle 0%, full acetylcholine response 100%; activation, % at 3 µM; 0.14% of 360,000 active; AID 624127, 2012;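 active = activation above the run mean over all test wells plus 3 SD, cut at about 32% in these data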;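 note: peak over basal fluorescence ratio per well then scaled between controls; 0% = DMSO wells and 100% = acetylcholine at EC100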
CHRM5 agonist = human M5 muscarinic receptor agonists, primary screen, CHO-K1 cells, Fluo-8 calcium fluorescence; Muscarinic acetylcholine receptor M5 (Homo sapiens), P08912; activation, % at 3 µM; CHO-K1 hM5 cells; 0% DMSO wells, 100% maximal acetylcholine response; 0.19% of 360,000 active;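 active = activation above the run's mean over test compounds plus 3 SD, cut at about 23% in these data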;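 note: signal is peak over basal fluorescence ratio across the kinetic read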
M4 PAM = human M4 muscarinic receptor positive allosteric modulators, primary screen, CHO-K1 cells, Fluo-8 calcium fluorescence. activation, % at 3 µM. CHO-K1 hM4/Gqi5, ACh EC20; 0% = ACh EC20, 100% = maximal ACh. Muscarinic acetylcholine receptor M4 (Homo sapiens), P08173. 0.4% of 360,000 active;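 active = activation above its plate's cutoff, the mean activation of sample wells plus 3 SD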
Starred values were filed as active, the others as inactive. In the library only some 1.9% were active in any assay of this set; here they are far more common.

SMILES	M4 antag	M5 antag	CHRM5 PAM	M4 ag	CHRM5 agonist	M4 PAM
COc1cc(/C=C/C(=O)OCC(=O)Nc2ccc([N+](=O)[O-])cc2)ccc1O	2	5	-18	39*	38*	-11
Cc1cc2c3c([nH]c2cc1S(=O)(=O)N1CCC2(CC1)OCCO2)CC(C)(C)CC3=O	-20	10	-5	5	-1	3
Clc1cccc(CNc2ccn3nc(-c4ccccc4)cc3n2)c1	-4	-6	11	5	1	16*
O=C(NC(=O)N1CCN(C(c2ccccc2)c2ccccc2)CC1)c1ccccc1	30*	16	-31	0	-16	-35
CC(C)NC(=O)c1ccc(CN2CCC(Cc3ccccc3)CC2)cc1	67*	6	-24	1	-23	-16
Cc1ccc(NC(=O)c2cc([N+](=O)[O-])ccc2N2CCOCC2)cc1C	8	-6	4	1	-2	-3
COc1ccc(NC(=O)CN(C)C(=O)c2cc(-c3ccncc3)nc3ccccc23)cc1	7	23	-9	18	1	-10
CC(C)Cn1c(N)c(C(=O)COC(=O)CCc2nc3ccccc3c(=O)[nH]2)c(=O)n(C)c1=O	4	6	-13	13	5	7
Cc1cc(S(=O)(=O)N2CCCOC2CNC(=O)C(=O)NCCCN2CCOCC2)ccc1F (stereo unspecified)	5	-21	9	1	-3	-2
CC(=O)Nc1ccc(C(=O)OCC(=O)NCc2ccccc2)cc1	1	27*	-14	2	-1	-3
O=C(COc1ccc(Cl)cc1)NNC(=O)c1ccc2c(=O)n3c(nc2c1)CCC3	-4	9	-3	0	1	1
CCOc1ccccc1NC(=O)CSc1nnc(NC(=O)c2ccco2)s1	2	-16	10	1	-1	22*
COC(=O)c1ccc(NC(=O)Nc2ccc(F)c(Cl)c2)cc1	9	31*	-21	25	15	-8
CCN(CC)CCN(C(=O)c1ccc([N+](=O)[O-])cc1)c1nc2ccc(OC)cc2s1	-14	-3	7	1	-4	32*
CCSc1ccc2c(c1)N(CCCN1CCN(C)CC1)c1ccccc1S2	13	15	-16	13	1	-15
Cc1cc(C(=O)N/N=C/c2ccc(-c3ccc([N+](=O)[O-])cc3C)o2)n[nH]1	0	10	-5	2	-3	1
O=C(CSc1nnc(Cn2nnc3ccccc32)o1)N(Cc1ccc(Cl)cc1)c1ccccc1	13	30*	-18	8	2	-12
COc1ccc([C@@H]2C[C@H]3[C@@H](CN2S(=O)(=O)c2ccccc2)C(=O)C[C@@H](c2ccccc2)N3S(=O)(=O)c2ccc(C)cc2)cc1	-13	5	1	2	1	2
CCCn1c(SCC(=O)Nc2cccnc2Cl)n[nH]c1=O	-4	7	3	-1	0	-1
O=C1NC2(CCCCCC2)C(=O)N1Cc1ccccc1F	11	10	-2	0	-4	-3
CCc1nnc(NC(=O)CSc2nc3ccccc3o2)s1	-8	6	-5	1	-1	8
O=C(Nc1cccc(NC(=O)c2ccc(-c3cccc(Br)c3)o2)c1)c1ccco1	33*	19	-10	12	2	-16
O=C(Nc1ccccc1-c1ccccc1)C1CCC1	-9	2	0	54*	-4	2
CC(C)Nc1nc(NCCN2CCCC2)c2sc(-c3ccccc3)cc2n1	1	5	-3	1	-2	0
COc1cc(/C=C2/NC(=O)NC2=O)cc(Br)c1OCc1ccc(C(=O)O)cc1	-1	8	-1	1	-1	13
SMILES	M4 antag	M5 antag	CHRM5 PAM	M4 ag	CHRM5 agonist	M4 PAM
O=C(c1c(F)cccc1F)N(Cc1ccccn1)C1CC1	-2	2	2	1	-3	18*
C[C@H](NC(=O)[C@@H]1Cc2ccccc2CN1)C(=O)Nc1ccc2c(c1)OCCO2	-11	-21	20*	1	-3	5
O=C(Cn1ncc2c([nH]c3ccccc32)c1=O)N1CCOCC1	0	3	-1	1	-1	-2
CN1CCN(c2ccccc2NC(=O)c2ccc3c(c2)OCCO3)CC1	-3	7	-2	2	-5	2
CC(OC(=O)CNC(=O)c1cccs1)C(=O)Nc1ccc(S(N)(=O)=O)cc1 (stereo unspecified)	3	7	2	1	0	2
COC(=O)[C@]1(Cc2ccccc2)N[C@H](CN(C)C(=O)C2CCCCC2)[C@@H]2C(=O)N(C)C(=O)[C@@H]21	-10	-10	5	1	-1	0
Cc1c(N=C/C=C/c2ccccc2)c(=O)n(-c2ccccc2)n1C	53*	27	-23	0	-7	-17
Cc1cc(C)c2sc(C)[n+](CCCS(=O)(=O)[O-])c2c1	-4	-2	-1	1	4	-2
CCOC(=O)c1c(C)[nH]c(C)c1C(=O)CSc1ncccn1	-13	-1	25*	1	0	6
O=C(CSc1nc(N2CCOCC2)nc(N2CCOCC2)n1)Nc1ccc([N+](=O)[O-])cc1	-12	-23	22*	1	2	4
COc1ccc(C(=O)NC2CCc3ccccc32)cc1OC1CCN(C(C)C)CC1 (stereo unspecified)	5	28*	-6	1	-6	5
O=[N+]([O-])/C=C/c1cn(Cc2ccc(Cl)cc2)c2ccccc12	4	33*	7	0	1	-7
CC1=C/C(=N\OS(=O)(=O)c2ccccc2)C(C(C)C)=CC1=O	18	79*	-9	1	27*	-9
CN(C)C=Nc1ccc([N+](=O)[O-])c2ccccc12	-12	-5	2	1	-1	7
CCC(=O)N1CCCc2cc(S(=O)(=O)N3CCN(c4ncccn4)CC3)ccc21	-14	1	-3	2	1	4
CS(=O)(=O)Nc1cccc(-c2cn3c(n2)SCC3)c1	-8	31*	-5	0	-7	7

Source: PubChem (The Scripps Research Institute Molecular Screening Center)
